Laboratory results from ChEMBL document CHEMBL2412965, “Macrocyclic biphenyl tetraoxazoles: synthesis, evaluation as G-quadruplex stabilizers and cytotoxic activity” (Bioorg Med Chem, 2013).

Columns and labels:
[1] = Cytotoxicity against human RPMI8402 cells after 4 days by MTT assay; assay type: functional, cell-based; settings: RPMI 8402, 96 h
[2] = Cytotoxicity against human KBV1 cells overexpressing MDR1 after 4 days by MTT assay; assay type: functional, cell-based; settings: KB-V1, 96 h
Summary of the method: (§1)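 Cells were grown in suspension in RPMI with 10% heat-inactivated FBS, 2 mM L-glutamine, penicillin and streptomycin at 37 °C, 5% CO2. Drug exposure was continuous for 4 days across a concentration range, with a drug-free control. IC50 came from at least two experiments in six replicate wells.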

Salmonidae [3] = assay: Binding affinity to salmon testes duplex DNA assessed as thermal transition temperature at 15 uM preincubated for 5 mins at 90 degC followed by cooling at room temperature measured after 4 hrs by UV spectrophotometric analysis in presence of 150 mM K+ (reference value: 86.1 degC)
Summary of the method: (§2)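 Salmon testes duplex DNA melting with ligand at 15 μM in 1 cm quartz cells. Buffer was 10 mM potassium phosphate, pH 7.5, with KCl added to give 50 mM K+ (32 mM KCl) or 150 mM K+ (132 mM KCl). Absorbance was read at 260 nm, temperature raised in 0.5 °C increments with 1 min equilibration and 5 s averaging. Ttran was taken from the first-derivative maximum.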

Homo sapiens [4] = species on record: Homo sapiens; assay: Binding affinity to human d(TTAGGG)4 assessed as thermal transition temperature at 20 uM preincubated for 5 mins at 90 degC followed by cooling at room temperature measured after 4 hrs by UV spectrophotometric analysis in presence of 150 mM K+ (reference value: 63.1 degC)
Summary of the method: (§3)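 UV melting of human telomeric d(TTAGGG)4 at 5 μM strand (120 μM nucleotide), with ligand at 20 μM. Before use, DNA was heated 5 min at 90 °C and cooled slowly to room temperature over 4 h. Buffer was 10 mM potassium phosphate, pH 7.5, with KCl added to give 50 mM K+ (32 mM KCl) or 150 mM K+ (132 mM KCl). Absorbance was read at 295 nm in 0.5 °C steps with 1 min equilibration. Ttran was taken from the first-derivative minimum.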

Salmonidae [5] = assay: Binding affinity to salmon testes duplex DNA assessed as thermal transition temperature at 15 uM preincubated for 5 mins at 90 degC followed by cooling at room temperature measured after 4 hrs by UV spectrophotometric analysis in presence of 50 mM K+ (reference value: 78.2 degC); summary of the method: as §2
Homo sapiens [6] = species on record: Homo sapiens; assay: Binding affinity to human d(TTAGGG)4 assessed as thermal transition temperature at 20 uM preincubated for 5 mins at 90 degC followed by cooling at room temperature measured after 4 hrs by UV spectrophotometric analysis in presence of 50 mM K+ (reference value: 55.3 degC); summary of the method: as §3
[7] = Cytotoxicity against human KBH5.0 cells overexpressing BCRP after 4 days by MTT assay; assay type: functional, cell-based; settings: KBH5.0 cell, 96 h; summary of the method: as §1
[8] = Cytotoxicity against wild type human KB-3-1 cells after 4 days by MTT assay; assay type: functional, cell-based; settings: KB 3-1, 96 h; summary of the method: as §1
MDA-MB-435 = assay: Antitumor activity against human MDA-MB-435 cells xenografted in athymic nude NCr mouse assessed as tumor growth inhibition at 14 to 31 mg/kg, ip administered 3 times per week for 3 weeks followed by 42 mg/kg, ip dose for 3 times per week for last 10 days measured 2 times per week during compound administration relative to control; assay type: functional
Mus musculus = assay: Toxicity in athymic nude NCr mouse xenografted with human MDA-MB-435 cells administered as ip for 3 times per week for 4 weeks measured 2 times per week during compound administration; assay type: organism-based; settings: in vivo, 672 h

| T (Salmonidae [3]) [°C] | T (Homo sapiens [4]) [°C] | T (Salmonidae [5]) [°C] | T (Homo sapiens [6]) [°C] | SMILES | IC50 [1] [µM] | IC50 [2] [µM] | IC50 [7] [µM] | IC50 [8] [µM] | T/C (MDA-MB-435) [%] | Activity (Mus musculus) |
| --- | --- | --- | --- | --- | --- | --- | --- | --- | --- | --- |
| 86.5 | 64.2 | 78.3 | 57.7 | CC(C)(C)OC(=O)NCC[C@@H]1NC(=O)c2coc(n2)-c2coc(n2)-c2cccc(c2)-c2cccc(c2)-c2nc(co2)-c2nc(co2)CNC1=O | 3.5 | > 10 | 6 | > 10 | – | – |
| 85.7 | 64.7 | 77.2 | 58.1 | O=C1N[C@@H](Cc2ccccc2)C(=O)NCc2coc(n2)-c2coc(n2)-c2cccc(c2)-c2cccc(c2)-c2nc(co2)-c2nc1co2 | > 10 | > 10 | > 10 | > 10 | – | – |
| 86.2 | 67.2 | 78.2 | 61.7 | CC(C)[C@@H]1NC(=O)c2coc(n2)-c2coc(n2)-c2cccc(c2)-c2cccc(c2)-c2nc(co2)-c2nc(co2)CNC1=O | – | 6.5 | 10 | 5 | – | – |
| 86.7 | 92.2 | 78.2 | 92.7 | CC(C)[C@@H]1NC(=O)c2coc(n2)-c2coc(n2)-c2coc(n2)[C@H](CCN(C)C)NC(=O)c2coc(n2)-c2coc(n2)-c2coc1n2 | 0.07 | 5 | 0.03 | – | 21.6 | <= 45 mg kg-1 |
| 86.7 | 67.3 | 78.2 | 60.1 | O=C1CNC(=O)c2coc(n2)-c2coc(n2)-c2cccc(c2)-c2cccc(c2)-c2nc(co2)-c2nc(co2)CN1 | 2.5 | > 10 | > 10 | 2.3 | – | – |
| 87.1 | 77.7 | 81.1 | 68.2 | NCC[C@@H]1NC(=O)c2coc(n2)-c2coc(n2)-c2cccc(c2)-c2cccc(c2)-c2nc(co2)-c2nc(co2)CNC1=O | 7 | > 10 | > 10 | 4 | – | – |
| 86.7 | 73.7 | 79.1 | 63.7 | CN(C)CC[C@@H]1NC(=O)c2coc(n2)-c2coc(n2)-c2cccc(c2)-c2cccc(c2)-c2nc(co2)-c2nc(co2)CNC1=O | 6.5 | > 10 | > 10 | 3.5 | – | – |
| – | – | – | – | CC(C)[C@@H]1NC(=O)c2coc(n2)-c2coc(n2)-c2coc(n2)[C@H](C(C)C)NC(=O)c2coc(n2)-c2coc(n2)-c2coc1n2 [HEXAOXAZOLE DIVALINE] | 0.41 | > 10 | 0.5 | 0.3 | – | – |
| 86.8 | 91.2 | 78.7 | 91.2 | CN(C)CCc1cc2cc(c1)CNC(=O)c1coc(n1)-c1coc(n1)-c1cccc(n1)-c1nc(co1)-c1nc(co1)C(=O)NC2 | 0.18 | > 10 | > 10 | 0.04 | – | – |

| SMILES | T (Salmonidae [3]) [°C] | T (Homo sapiens [4]) [°C] | T (Salmonidae [5]) [°C] | T (Homo sapiens [6]) [°C] | IC50 [1] [µM] | IC50 [2] [µM] | IC50 [7] [µM] | IC50 [8] [µM] | T/C (MDA-MB-435) [%] | Activity (Mus musculus) |
| --- | --- | --- | --- | --- | --- | --- | --- | --- | --- | --- |
| CC(C)[C@@H]1NC(=O)c2coc(n2)-c2coc(n2)-c2coc(n2)C/C=C/c2coc(n2)-c2coc(n2)-c2coc1n2 | 86.2 | 93.2 | 78.2 | 92.2 | 0.03 | 3.3 | 0.04 | – | – | – |
